The test system of data set [1] is Jurkat. The data set can be described thus: Cell cycle arrest in human Jurkat E6-1 cells assessed as accumulation at G0/G1 phase at 12 uM after 24 hrs by FACS flow cytometry. The format is functional. A digest of the protocol: (§1)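 Jurkat E6 cells cultured in RPMI 1640 with 10% FBS at 37 °C, 5% CO2. Compounds serially diluted in medium, starting 50% above the M21 IC50. 4.0 × 10^5 cells were exposed for 24 h. Cells were washed with PBS, chicken red blood cells added as internal standard, and fixed in ice-cold EtOH. After 1 h on ice in PBS with 1 μg/mL DAPI, phase distribution was read by flow cytometry. DMSO-treated cells served as control.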

For data set [2], the system named is Jurkat. Description: Cell cycle arrest in human Jurkat E6-1 cells assessed as accumulation at S phase at 12 uM after 24 hrs by FACS flow cytometry. The format is functional. A digest of the protocol: (§2)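 Jurkat E6 cells grown in RPMI 1640 with 10% FBS at 37 °C, 5% CO2. Compounds were serially diluted in medium starting 50% above the M21 IC50. 4.0 × 10^5 cells were exposed for 24 h, then washed and spiked with chicken red blood cells as internal standard. Cells were fixed in ice-cold ethanol, stained with 1 μg/mL DAPI on ice for 1 h, and phase distribution was read by flow cytometry. The control was 0.5% DMSO.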

For data set [3], the system named is Jurkat. The data set can be described thus: Cell cycle arrest in human Jurkat E6-1 cells assessed as accumulation at G2/M phase at 12 uM after 24 hrs by FACS flow cytometry. The format is functional. The procedure, abridged: as §1
The test system of data set [4] is M21. The data set can be described thus: Induction of DNA damage response in human M21 cells assessed as phosphorylation of H2AX into gammaH2AX at IC50 after 24 hrs by DAPI staining-based immunofluorescence assay. The format is functional, cell-based. The procedure, abridged:
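M21 cells (1 × 10^5) on fibronectin-coated coverslips, grown 24 h, then exposed to agent for 24 h at 37 °C; 0.5% DMSO control. Fixed with 3.7% formaldehyde and permeabilized with 0.1% saponin/3% BSA. Probed with mouse anti-H2AX pS139 antibody for 2 h at room temperature. Nuclei counterstained with DAPI; nuclear γH2AX foci viewed by epifluorescence microscopy.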

In a further data set the test system is HT-29. Description: Cytotoxicity against human HT-29 cells after 48 hrs by SRB assay. The format is functional, cell-based. The following applies: HT-29, 48 h. A digest of the protocol: (§3)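 NCI sulforhodamine B protocol. Cells were grown in high-glucose DMEM with 5% FBS and seeded per well at 4 × 10^3 (HT-29), 3.5 × 10^3 (M21) or 3 × 10^3 (MCF-7), then allowed 24 h to attach. Serial dilutions from 200 μM to 780 nM final were applied in DMSO <0.5% for 48 h. Cells were fixed with cold TCA (10% final) and stained with SRB, with absorbance read at 530–568 nm. Growth inhibition was computed against day-0 plates, giving the 50% inhibitory concentration. At least two experiments in triplicate, CV <10%.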
(In general: Sulforhodamine B stains cellular protein and so reports cell mass.)

Data set [5] concerns M21. Description: Cytotoxicity against human M21 cells after 48 hrs by SRB assay. It counts as functional, cell-based. The following applies: M21, 48 h. The procedure, abridged: as §3
The subject of data set [6] is Jurkat. The data set can be described thus: Cell cycle arrest in human Jurkat E6-1 cells assessed as accumulation at G0/G1 phase at 22 uM after 24 hrs by FACS flow cytometry. It counts as functional. A digest of the protocol: as §1
(Flow cytometry measures light scatter and fluorescence of single cells or particles in a stream.)

Data set [7] relates to Jurkat. The data set can be described thus: Cell cycle arrest in human Jurkat E6-1 cells assessed as accumulation at S phase at 22 uM after 24 hrs by FACS flow cytometry. The format is functional. A digest of the protocol:
as §2

Data set [8] deals with Jurkat. The data set can be described thus: Cell cycle arrest in human Jurkat E6-1 cells assessed as accumulation at G2/M phase at 22 uM after 24 hrs by FACS flow cytometry. It counts as functional. The procedure, abridged: as §2
The next data set deals with MCF7. The data set can be described thus: Cytotoxicity against human MCF7 cells after 48 hrs by SRB assay. It counts as functional, cell-based. Particulars: MCF7, 48 h. A digest of the protocol:
as §3

Data set [9] relates to Jurkat. The data set can be described thus: Cell cycle arrest in human Jurkat E6-1 cells assessed as accumulation at S phase at 31 uM after 24 hrs by FACS flow cytometry. The format is functional. The procedure, abridged:
(§4)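 Jurkat E6 T-lymphoblasts in RPMI 1640 with 10% FBS, 37 °C, 5% CO2. […] Chicken red blood cells were added as internal standard. Cells were fixed in ice-cold EtOH and stained with 1 μg/mL DAPI on ice for 1 h before flow cytometry of phase distribution. Vehicle control was 0.5% DMSO.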

Data set [10] relates to Jurkat. The data set can be described thus: Cell cycle arrest in human Jurkat E6-1 cells assessed as accumulation at G2/M phase at 31 uM after 24 hrs by FACS flow cytometry. The format is functional. The procedure, abridged:
as §2

The subject of data set [11] is Jurkat. The data set can be described thus: Cell cycle arrest in human Jurkat E6-1 cells assessed as accumulation at G0/G1 phase at 31 uM after 24 hrs by FACS flow cytometry. The format is functional. A digest of the protocol:
as §1

The test system of data set [12] is Jurkat. The data set can be described thus: Cell cycle arrest in human Jurkat E6-1 cells assessed as accumulation at S phase at 26 uM after 24 hrs by FACS flow cytometry. It counts as functional. A digest of the protocol:
as §4

Data set [13] deals with Jurkat. Description: Cell cycle arrest in human Jurkat E6-1 cells assessed as accumulation at G2/M phase at 26 uM after 24 hrs by FACS flow cytometry. It counts as functional. The procedure, abridged: as §2
Data set [14] relates to Jurkat. Description: Cell cycle arrest in human Jurkat E6-1 cells assessed as accumulation at G0/G1 phase at 26 uM after 24 hrs by FACS flow cytometry. It counts as functional. A digest of the protocol: as §1
The subject of data set [15] is Jurkat. Description: Cell cycle arrest in human Jurkat E6-1 cells assessed as accumulation at G0/G1 phase at 2.5 uM after 24 hrs by FACS flow cytometry. It counts as functional. A digest of the protocol: as §1
Data set [16] has as its system Jurkat. The data set can be described thus: Cell cycle arrest in human Jurkat E6-1 cells assessed as accumulation at S phase at 2.5 uM after 24 hrs by FACS flow cytometry. It counts as functional. A digest of the protocol:
as §2

For data set [17], the system named is Jurkat. The data set can be described thus: Cell cycle arrest in human Jurkat E6-1 cells assessed as accumulation at G2/M phase at 2.5 uM after 24 hrs by FACS flow cytometry. It counts as functional. A digest of the protocol: as §2
The next data set concerns HT-1080. The data set can be described thus: Antitumor activity against human HT1080 cells xenografted in chicken chorioallantoic membrane assessed as inhibition of tumor growth at 30 ug per egg, iv administered on day 11 measured on day 17 by CAM assay. It counts as functional. A digest of the protocol: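 HT-1080 fibrosarcoma cells (3.5 × 105/egg) were applied onto freshly exposed CAM of fertilized chicken eggs. On day 11, drug from a DMSO stock was diluted in Cremophor EL/99% ethanol/PBS (1/1/14 v/v) and 100 μL was injected into a vein under the CAM. Groups of 10–12 eggs were kept to day 17, embryos were euthanized at 4 °C for ≥4 h, and tumor wet weight was recorded.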

The nature of data set [18]: Toxicity in fertilized chicken embryo assessed as mortality rate at 30 ug per egg, iv administered on day 11 measured on day 17 by CAM assay. The format is organism-based, Gallus gallus. Particulars: in vivo, read-out: Activity. The procedure, abridged:
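Fertilized chicken eggs grafted on the CAM with HT-1080 cells (3.5 × 105/egg) received a 100 μL intravenous injection under the CAM on day 11. The drug was diluted in Cremophor EL/99% ethanol/PBS (1/1/14 v/v). Groups held 10–12 eggs and were incubated until day 17, when dead embryos and signs of toxicity were counted per group.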

Data set [19] relates to Jurkat. The data set can be described thus: Cell cycle arrest in human Jurkat E6-1 cells assessed as accumulation at G0/G1 phase at 40 uM after 24 hrs by FACS flow cytometry. It counts as functional. The procedure, abridged: as §1
Data set [20] deals with Jurkat. The data set can be described thus: Cell cycle arrest in human Jurkat E6-1 cells assessed as accumulation at S phase at 40 uM after 24 hrs by FACS flow cytometry. It counts as functional. The procedure, abridged:
as §4

For data set [21], the system named is Jurkat. Description: Cell cycle arrest in human Jurkat E6-1 cells assessed as accumulation at G2/M phase at 40 uM after 24 hrs by FACS flow cytometry. It counts as functional. A digest of the protocol: as §2

The source made the active and inactive calls. No cut-off for these calls is given here.

In general, IC50 refers to the concentration at which inhibition is half-maximal. A higher IC50 goes with weaker potency. The TGI is how far tumour growth fell short of that in controls.

`CCNC(=O)Nc1cccc(S(=O)(=O)Oc2ccccc2CC)c1`: the Activity turned out to be 26% in the data set on Jurkat [1], 63% in the data set with Jurkat [2] and 11% in the data set with Jurkat [3]. Also, in the data set on M21 [4], the outcome was Active. The IC50 turned out to be 33 µM with HT-29 and 30 µM in the data set on M21 [5].

For the compound `CCCc1ccccc1NS(=O)(=O)c1ccc(NC(=O)NCCCCl)cc1`, the Activity in the data set on Jurkat [6] is given as 36%; in the data set on Jurkat [7], 41%; with Jurkat [8], 23%. Besides, the IC50 is 26 µM with HT-29, 38 µM in the data set with M21 [5] and 35 µM in the data set with MCF7.

As for `O=C(NCCCCl)Nc1ccc(S(=O)(=O)Oc2ccc(O)cc2)cc1`, the figures for the Activity in the data set with Jurkat [9], in the data set with Jurkat [10] and in the data set on Jurkat [11] were 65%, 12% and 23%, respectively. For the same compound, the outcome in the data set on M21 [4] was Active. Also, the IC50 with HT-29 was found to be 50 µM; in the data set on M21 [5], 47 µM; with MCF7, 51 µM.

Consider `CCCc1ccccc1NS(=O)(=O)c1cccc(NC(=O)NCCCCl)c1`, for which the Activity with Jurkat [12] was determined as 43%; in the data set on Jurkat [13], 13%; in the data set with Jurkat [14], 44%. The IC50 with HT-29 stood at 15 µM; with M21 [5], 23 µM; with MCF7, 18 µM.

With `CCNC(=O)Nc1ccc(S(=O)(=O)Oc2ccccc2C)cc1`, the Activity with Jurkat [15] is 23%; in the data set on Jurkat [16] it was 61%; in the data set with Jurkat [17], 16%. Moreover, in the data set with M21 [4], the outcome was Active. Besides, the TGI with HT-1080 was 68%. Besides, the mortality at 6 days in data set [18] stood at 9%. Also, the values for the IC50 in the data set on HT-29, with M21 [5] and in the data set with MCF7 were 12 µM, 3.1 µM and 4.5 µM, respectively.

For the compound `CCNC(=O)Nc1cccc(S(=O)(=O)Oc2ccccc2C)c1`, the Activity in the data set with Jurkat [19] is recorded as 25%; with Jurkat [20], 60%; with Jurkat [21], 15%. Moreover, the result with M21 [4] was Active. Moreover, the figures for the IC50 in the data set with HT-29, in the data set with M21 [5] and in the data set with MCF7 were 44 µM, 51 µM and 55 µM, respectively.

The values above are taken from ChEMBL document CHEMBL2163200, “Synthesis, biological evaluation, and structure-activity relationships of novel substituted N-phenyl ureidobenzenesulfonate derivatives blocking cell cycle progression in S-phase and inducing DNA double-strand breaks” (J Med Chem, 2012).
